# Test results taken from ChEMBL document CHEMBL1127319, “CNAD: a potent and specific inhibitor of alcohol dehydrogenase” (J Med Chem, 1994).
# pKi: −log10 of the molar value.
# What was measured:
# [1] = biological target: Glutamate dehydrogenase 1, mitochondrial (Bos taurus, UniProt P00366); assay: Inhibition constant against mammalian glutamate dehydrogenase (GDH)
# Summary of the method: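 Bovine liver GDH in 0.1 M sodium phosphate, pH 7.0, with 10 μM EDTA. NAD is the variable substrate. Rates are followed as the increase in A340 from NADH formation (ε 6.22 mM-1 cm-1). Ki is taken from Lineweaver-Burk plots by linear regression. At least duplicate runs.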
# [2] = Apparent inhibition constant against mammalian malate dehydrogenase (MDH)
# Summary of the method: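 LDH and MDH: 0.05 M Tris-HCl, pH 9.0. NAD is the variable substrate. Rates come from the rise in A340 as NADH forms (ε 6.22 mM-1 cm-1). Ki is estimated from Lineweaver-Burk plots by linear regression of slope and intercept. Assays run at least in duplicate.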
# Chain of Glutamate dehydrogenase 1, mitochondrial (P00366 whole entry): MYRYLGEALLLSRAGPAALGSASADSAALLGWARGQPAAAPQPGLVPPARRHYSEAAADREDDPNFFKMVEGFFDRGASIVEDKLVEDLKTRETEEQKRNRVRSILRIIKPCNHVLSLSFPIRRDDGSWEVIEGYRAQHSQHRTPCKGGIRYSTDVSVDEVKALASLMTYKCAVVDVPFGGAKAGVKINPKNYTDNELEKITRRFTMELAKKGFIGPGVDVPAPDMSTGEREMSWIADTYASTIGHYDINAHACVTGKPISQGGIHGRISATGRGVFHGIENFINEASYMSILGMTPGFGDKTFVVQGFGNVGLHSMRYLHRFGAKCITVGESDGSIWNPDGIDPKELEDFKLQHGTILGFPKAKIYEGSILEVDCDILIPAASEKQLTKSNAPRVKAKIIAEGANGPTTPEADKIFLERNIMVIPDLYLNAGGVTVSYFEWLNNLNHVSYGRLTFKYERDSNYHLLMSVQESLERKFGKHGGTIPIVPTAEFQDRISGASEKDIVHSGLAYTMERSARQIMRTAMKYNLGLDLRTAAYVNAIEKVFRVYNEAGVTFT
Structure (SMILES),pKi [1],pKi [2]
NC(=O)C1=CN(C2OC(COP(=O)(O)OP(=O)(O)OC[C@H]3O[C@@H](n4cnc5c(N)ncnc54)[C@H](O)[C@@H]3O)[C@H](O)[C@@H]2O)C=CC1 (stereo partly drawn),5.47,
NC(=O)c1cncc([C@@H]2O[C@H](COP(=O)(O)OP(=O)(O)OC[C@H]3O[C@@H](n4cnc5c(N)ncnc54)[C@H](O)[C@@H]3O)[C@@H](O)[C@H]2O)c1,,3.39
NC(=O)c1cccc([C@@H]2O[C@H](COP(=O)(O)OP(=O)(O)OC[C@H]3O[C@@H](n4cnc5c(N)ncnc54)[C@H](O)[C@@H]3O)[C@@H](O)[C@H]2O)n1,4.30,
